Sampled rows, rich in hits. Any-hit rate of the full collection: about 1.7%.
RanGTP-Impb inh – disruptors of Ran-importin-beta complex formation – biochemical, FRET, CFP-Ran, YFP-importin-beta, homogeneous, primary screen | AID 2216 | 300,000 tested, 1.1% active | cell-free CFP-Ran/YFP-importin-beta FRET ratio | inhibition, % (concentration not given with the values);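 active = more than half of the replicate wells show a fall in the fluorescence ratio signal beyond about 16%, limit read from the data, passing the limit was not always enough; inconclusive = exactly half of the replicate wells pass the set limit; inactive = fewer than half of replicates pass the limit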;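 also: 0% = DMSO wells and 100% = Ran loaded with GDP instead of GTP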
Runt-SMMHC FRET – Runt domain-CBFb-SMMHC interaction inhibition | Cerulean-Runt/Venus-CBFb-SMMHC FRET ratio 530/480, 1 h | inhibition, % at 20 µM | 220,000 tested, 0.74% active;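 active = mean inhibition across duplicate retests at 20 µM reaching about 50%, limit read from the data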;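 also: 0% = DMSO wells and 100% = wells with excess untagged CBFb-SMMHC; inhibitors lower the FRET ratio by blocking Runt binding to CBFb-SMMHC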
Runt-CBFb FRET – Runt domain-CBFb interaction inhibition. inhibition, % at 20 µM. AID 1496. Q01196+Q13951. 220,000 tested, 0.46% active. Cerulean-Runt/Venus-CBFb FRET ratio 530/480, 1 h;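 active = inhibition over about 50% at 20 µM in the single-dose screen, limit read from the data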;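 also: 0% = DMSO wells and 100% = excess unlabeled CBFb competitor control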
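test system = Cerulean-tagged RUNX1 Runt domain (FRET donor) fusion protein | reagent = Venus-CBFb binding partner, 100 nM | incubation = protein complex preformed 1 h, compound exposure 1 h, room temperature, dark | detection = FRET fluorescence | read-out basis = loss of energy transfer signal | controls = 5 µM unlabeled CBFb as full-inhibition high control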
Hck Nef HTS – human Hck-Nef kinase inhibition; P08631; 220,000 tested, 0.68% active; Recombinant Hck-YEEI plus Nef, Z-Lyte FRET kinase assay; inhibition, % at 20 µM;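 active = Hck-Nef kinase inhibition above about 50%, limit read from the data; inactive = inhibition below that limit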;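 also: 0% = DMSO with Hck plus Nef and 100% = Hck alone without Nef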
Target sequence (P08631 whole entry, looked up): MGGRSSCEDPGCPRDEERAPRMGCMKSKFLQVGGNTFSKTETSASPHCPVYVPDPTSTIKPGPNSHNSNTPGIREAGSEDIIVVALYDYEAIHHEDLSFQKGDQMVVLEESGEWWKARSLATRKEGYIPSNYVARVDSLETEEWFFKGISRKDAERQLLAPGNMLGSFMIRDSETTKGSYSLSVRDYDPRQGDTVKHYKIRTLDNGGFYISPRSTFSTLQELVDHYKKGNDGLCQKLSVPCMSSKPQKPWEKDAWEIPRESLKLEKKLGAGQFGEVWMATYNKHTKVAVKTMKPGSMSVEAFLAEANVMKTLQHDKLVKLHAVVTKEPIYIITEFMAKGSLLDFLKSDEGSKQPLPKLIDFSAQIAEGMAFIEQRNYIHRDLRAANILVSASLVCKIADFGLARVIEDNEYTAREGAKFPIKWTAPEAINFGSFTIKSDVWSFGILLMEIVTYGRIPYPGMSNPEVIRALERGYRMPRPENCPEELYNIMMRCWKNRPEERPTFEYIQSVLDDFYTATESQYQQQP
* marks the source's active call; other numbers are inactive results; u = inconclusive; x = no result given.

SMILES	RanGTP-Impb inh	Runt-SMMHC FRET	Runt-CBFb FRET	Hck Nef HTS
O=c1ccc2cc(O[C@@H]3O[C@@H](CO)[C@H](O)[C@@H](O)[C@@H]3O)c(O)cc2o1	101.7*	x	x	x
O=C1NC(=O)C2=Cc3ccc(O)cc3OC2(O)N1 (stereo unspecified)	x	90.0*	3.4	18.8
COc1ccc2c3c([nH]c2c1)C(C)NCC3 (stereo unspecified)	u	85.4*	20.9	-6.6
Cc1ccc(N2C(=O)NC(=O)/C(=C/c3ccoc3)C2=O)cc1	x	-18.2	-127.3	54.6*
CCCCn1c(N)c(C(=O)NCCN2CCOCC2)c2nc3ccccc3nc21	83.3*	65.0*	20.9	42.5
Cc1ccc(N2C(=O)NC(=O)/C(=C/c3cnn(-c4ccc(C)cc4)c3)C2=O)cc1	7.0	-75.3	-2.7	10.2
CC(=O)O[C@H]1CCC2C3CCC4=CC(=O)CCC4=C3C=C[C@@]21C (stereo partly specified)	32.5*	x	x	x
COc1ccc(CCNCc2ccccc2F)cc1	-4.0	x	x	x
Cc1ccc(S(=O)(=O)NC(CC(=O)N2CCC3(CC2)OCCO3)c2ccco2)cc1 (stereo unspecified)	20.5*	1.2	0.1	2.7
COc1ccc(CC(C)NCCc2ccc(OC)c(OC)c2)cc1 (stereo unspecified)	-1.2	x	x	x
COC(=O)C(C)NC(=S)N1CC2C[C@@H](C1)Cn1c2cccc1=O (stereo partly specified)	-1.7	x	x	x
CCOC(=O)C(NC(C)=O)C(OC(C)=O)c1cccc(N(CCCl)CCCl)c1 (stereo unspecified)	4.2	-0.6	-0.9	-9.1
COc1ccccc1N1C(=O)CC(=O)NC1=O	-2.7	x	x	x
CN(C)C(=O)Oc1ccc2nnc3ccnn3c2c1	71.8*	x	x	x
O=C1NC(=O)C(=Cc2ccc(-c3cc(Cl)ccc3[N+](=O)[O-])o2)C(=O)N1	-0.8	36.8	38.7	61.1*
CC(C)c1onc(C(=O)N2CCC3(CC2)OCCO3)c1[N+](=O)[O-]	2.1	x	x	x
COCCCn1c(N)c(C(=O)Nc2sc3c(c2C(=O)OC)CCCC3)c2nc3ccccc3nc21	11.6	8.2	93.1*	-2.0
CC(=O)Nc1ccc(S(=O)(=O)NC(CC(=O)N2CCC3(CC2)OCCO3)C(C)C)cc1 (stereo unspecified)	1.2	0.2	0.5	-1.2
Cc1ccc(Sc2ccc(C=C3C(=O)N(C)C(=O)N(C)C3=O)o2)cc1	u	-5.8	7.8	70.3*
CN1C(=O)C(=Cc2ccc(-c3cccc(Cl)c3)o2)C(=O)N(C)C1=O	2.5	-2.3	2.7	25.6
CCCCn1c(NS(=O)(=O)c2ccccc2)c(C(=O)OCC)c2nc3ccccc3nc21	84.8*	8.6	2.6	14.1
COc1ccc(-c2cc(=NCC(=O)O)c3ccccc3o2)cc1	1.7	x	x	x
CCC(C)NC(=O)c1c(N)n(CC2CCCO2)c2nc3ccccc3nc12 (stereo unspecified)	4.6	99.9*	11.5	42.3
CCCCn1c(NC(=O)c2ccc(Br)o2)c(C(=O)OCC)c2nc3ccccc3nc21	x	23.3	1.3	-13.6
Cc1sc2ncn(CC(=O)NCCCC(=O)N3CCC4(CC3)OCCO4)c(=O)c2c1C	x	2.7	-0.2	-1.0
SMILES	RanGTP-Impb inh	Runt-SMMHC FRET	Runt-CBFb FRET	Hck Nef HTS
CCCCOCCCn1c(N)c(C(=O)OC(C)COC)c2nc3ccccc3nc21 (stereo unspecified)	5.4	127.7*	41.2	15.9
CNCC1(c2ccccc2)CCCC1	u	-2.3	2.0	-0.6
CN1CCN(c2c(C#N)c(C(F)(F)F)nn2C)CC1	u	-4.0	80.9*	-20.2
O=C(c1cn(Cc2ccccc2)c2ccccc12)N1CCCCC1	-3.1	-3.9	-1.9	15.0
COc1ccc(CCNC(=O)c2c(N)n(CCN3CCOCC3)c3nc4ccccc4nc23)cc1	69.3*	83.0*	66.8*	46.8
CCC(C)NC(=O)c1c(N)n(Cc2ccc3c(c2)OCO3)c2nc3ccccc3nc12 (stereo unspecified)	60.4*	25.9	4.7	40.7
Nc1c(C(=O)OCc2ccccc2)c2nc3ccccc3nc2n1Cc1cccs1	-0.5	18.5	3.9	4.7
CCNCC1(c2ccc(OC)c(OC)c2)CCCC1	59.9*	23.9	12.4	2.4
O=C(Nc1ccccc1OC(=O)N1CCCCC1)N1CCCCC1	-4.8	-2.7	-0.9	0.6
CCC(C)NC(=O)c1c(N)n(CCCOC)c2nc3ccccc3nc12 (stereo unspecified)	112.5*	20.1	-9.6	48.3
O=C(NCCN1CCOCC1)c1ccc(Cl)nc1Cl	10.2	0.4	0.0	8.2

Assay outcomes as filed in PubChem BioAssay.
